# ChEMBL document CHEMBL1153576, “Novel ureas and thioureas of 15-membered azalides with antibacterial activity against key respiratory pathogens” (Eur J Med Chem, 2009)
# What was measured:
# Format in all cases: functional
# Enterococcus faecalis = experiment: Antibacterial activity against Enterococcus faecalis ATCC 29212 after 16 to 22 hrs by broth dilution method
# Outline: (§1)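 Broth microdilution per the CLSI approved standard (sixth edition), using two-fold serial dilutions of compound in Mueller–Hinton broth. Stocks at 5 mg/ml in DMF. Inoculum came from a direct colony suspension adjusted by turbidity to about 5 × 10⁴ CFU/well final. Trays were incubated at 35 °C for 16–22 h. MIC is the lowest concentration completely inhibiting growth (99% inhibition).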
# Streptococcus pyogenes [1] = experiment: Antibacterial activity against efflux-mediated macrolide-resistance Streptococcus pyogenes after 16 to 22 hrs by broth microdilution method
# Outline: (§2)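 Two-fold serial dilutions in microdilution trays, following the CLSI dilution standard for aerobic bacteria. Medium was Mueller–Hinton broth with 5% horse serum for streptococci. Stocks were made at 5 mg/ml in DMF. Inoculum came from a direct colony suspension adjusted by turbidity to about 5 × 10⁴ CFU/well final. Incubation was at 35 °C for 16–22 h. MIC is the lowest concentration completely inhibiting growth (99% inhibition).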
# Streptococcus pneumoniae [2] = experiment: Antibacterial activity against constitutive macrolide-lincosamide-streptogramin-resistant Streptococcus pneumoniae after 16 to 22 hrs by broth microdilution method; outline: as §2
# Moraxella catarrhalis = experiment: Antibacterial activity against Moraxella catarrhalis ATCC 23246 after 16 to 22 hrs by broth dilution method; outline: as §1
# Haemophilus influenzae = experiment: Antibacterial activity against Haemophilus influenzae ATCC 49247 after 16 to 22 hrs by broth dilution method
# Outline: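 Microdilution trays following the CLSI standard, with two-fold serial dilutions in supplemented broth suited to H. influenzae. DMF stocks at 5 mg/ml. Inoculum prepared from a turbidity-adjusted direct colony suspension to about 5 × 10⁴ CFU/well final. Incubated at 35 °C for 16–22 h. MIC is the lowest concentration giving complete (99%) growth inhibition.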
# Streptococcus pneumoniae [3] = experiment: Antibacterial activity against erythromycin-susceptible Streptococcus pneumoniae after 16 to 22 hrs by broth microdilution method
# Outline: (§3)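 Streptococci tested by CLSI broth microdilution in Mueller–Hinton broth with 5% horse serum, using two-fold serial dilutions. Compounds were dissolved in DMF at 5 mg/ml (stock). Inoculum was a turbidity-adjusted direct colony suspension giving about 5 × 10⁴ CFU/well. Trays were held at 35 °C for 16–22 h. MIC is the lowest concentration completely inhibiting growth (99%).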
# Streptococcus pyogenes [4] = experiment: Antibacterial activity against inducible macrolide-lincosamide-streptogramin-resistant Streptococcus pyogenes 16 to 22 hrs by broth microdilution method; outline: as §2
# Escherichia coli = experiment: Antibacterial activity against Escherichia coli ATCC 25922 after 16 to 22 hrs by broth dilution method; outline: as §1
# Staphylococcus aureus = experiment: Antibacterial activity against Staphylococcus aureus ATCC 29213 after 16 to 22 hrs by broth microdilution method; outline: as §1
# Streptococcus pyogenes [5] = experiment: Antibacterial activity against erythromycin-susceptible Streptococcus pyogenes after 16 to 22 hrs by broth microdilution method; outline: as §3
# Streptococcus pneumoniae [6] = experiment: Antibacterial activity against efflux-mediated macrolide-resistant Streptococcus pneumoniae after 16 to 22 hrs by broth microdilution method; outline: as §2
SMILES,MIC (Enterococcus faecalis),MIC (Streptococcus pyogenes [1]),MIC (Streptococcus pneumoniae [2]),MIC (Moraxella catarrhalis),MIC (Haemophilus influenzae),MIC (Streptococcus pneumoniae [3]),MIC (Streptococcus pyogenes [4]),MIC (Escherichia coli),MIC (Staphylococcus aureus),MIC (Streptococcus pyogenes [5]),MIC (Streptococcus pneumoniae [6])
CC[C@H]1OC(=O)[C@H](C)[C@@H](O[C@H]2C[C@@](C)(OC)[C@@H](O)[C@H](C)O2)[C@H](C)[C@@H](O[C@@H]2O[C@H](C)C[C@H](N(C)C)[C@H]2O)[C@](C)(O)C[C@@H](C)CN(CCCN(CCC#N)C(=O)NCCc2ccccc2)[C@H](C)[C@@H](O)[C@]1(C)O,64 µg/mL,64 µg/mL,> 64 µg/mL,16 µg/mL,32 µg/mL,≤ 0.125 µg/mL,32 µg/mL,> 64 µg/mL,4 µg/mL,≤ 0.125 µg/mL,64 µg/mL
CC[C@H]1OC(=O)[C@H](C)[C@@H](O[C@H]2C[C@@](C)(OC)[C@@H](O)[C@H](C)O2)[C@H](C)[C@@H](O[C@@H]2O[C@H](C)C[C@H](N(C)C)[C@H]2O)[C@](C)(O)C[C@@H](C)CN(CCCN(CCC#N)C(=O)NC(C)c2cccc3ccccc23)[C@H](C)[C@@H](O)[C@]1(C)O (some centres not stated),16 µg/mL,8 µg/mL,16 µg/mL,0.5 µg/mL,2 µg/mL,≤ 0.125 µg/mL,8 µg/mL,32 µg/mL,2 µg/mL,≤ 0.125 µg/mL,32 µg/mL
CC[C@H]1OC(=O)[C@H](C)[C@@H](O[C@H]2C[C@@](C)(OC)[C@@H](O)[C@H](C)O2)[C@H](C)[C@@H](O[C@@H]2O[C@H](C)C[C@H](N(C)C)[C@H]2O)[C@](C)(O)C[C@@H](C)CN(CCCN(CCC#N)C(=S)NCCc2ccccc2)[C@H](C)[C@@H](O)[C@]1(C)O,32 µg/mL,16 µg/mL,64 µg/mL,2 µg/mL,4 µg/mL,≤ 0.125 µg/mL,8 µg/mL,16 µg/mL,1 µg/mL,≤ 0.125 µg/mL,32 µg/mL
CC[C@H]1OC(=O)[C@H](C)[C@@H](O[C@H]2C[C@@](C)(OC)[C@@H](O)[C@H](C)O2)[C@H](C)[C@@H](O[C@@H]2O[C@H](C)C[C@H](N(C)C)[C@H]2O)[C@](C)(O)C[C@@H](C)CN(CCCNC(=O)Nc2ccc3ccccc3c2)[C@H](C)[C@@H](O)[C@]1(C)O,8 µg/mL,4 µg/mL,16 µg/mL,0.25 µg/mL,2 µg/mL,≤ 0.125 µg/mL,2 µg/mL,16 µg/mL,1 µg/mL,≤ 0.125 µg/mL,4 µg/mL
CC[C@H]1OC(=O)[C@H](C)[C@@H](O[C@H]2C[C@@](C)(OC)[C@@H](O)[C@H](C)O2)[C@H](C)[C@@H](O[C@@H]2O[C@H](C)C[C@H](N(C)C)[C@H]2O)[C@](C)(O)C[C@@H](C)CN(CCCNC(=O)NC(C)c2cccc3ccccc23)[C@H](C)[C@@H](O)[C@]1(C)O (some centres not stated),8 µg/mL,8 µg/mL,16 µg/mL,0.25 µg/mL,2 µg/mL,≤ 0.125 µg/mL,2 µg/mL,32 µg/mL,1 µg/mL,≤ 0.125 µg/mL,16 µg/mL
CC[C@H]1OC(=O)[C@H](C)[C@@H](O[C@H]2C[C@@](C)(OC)[C@@H](O)[C@H](C)O2)[C@H](C)[C@@H](O[C@@H]2O[C@H](C)C[C@H](N(C)C)[C@H]2O)[C@](C)(O)C[C@@H](C)CN(C)[C@H](C)[C@@H](O)[C@]1(C)O [AZITHROMYCIN],8 µg/mL,4 µg/mL,64 µg/mL,≤ 0.125 µg/mL,1 µg/mL,≤ 0.125 µg/mL,8 µg/mL,2 µg/mL,0.5 µg/mL,≤ 0.125 µg/mL,8 µg/mL
CC[C@H]1OC(=O)[C@H](C)[C@@H](O[C@H]2C[C@@](C)(OC)[C@@H](O)[C@H](C)O2)[C@H](C)[C@@H](O[C@@H]2O[C@H](C)C[C@H](N(C)C)[C@H]2O)[C@](C)(O)C[C@@H](C)CN(CCCNC(=S)Nc2ccccc2)[C@H](C)[C@@H](O)[C@]1(C)O,8 µg/mL,16 µg/mL,> 64 µg/mL,2 µg/mL,4 µg/mL,≤ 0.125 µg/mL,8 µg/mL,8 µg/mL,0.5 µg/mL,≤ 0.125 µg/mL,16 µg/mL
